# Data: ChEMBL document CHEMBL3407380, “Structure-based design of phthalimide derivatives as potential cyclooxygenase-2 (COX-2) inhibitors: anti-inflammatory and analgesic activities” (Eur J Med Chem, 2015)
# pIC50: −log10 of the molar value.
# What was measured:
# [1] = target: T1, Prostaglandin G/H synthase 1 (Ovis aries, UniProt P05979); test: Inhibition of ovine COX1 assessed as inhibition of PGF2alpha production from PGH2 preincubated for 5 mins before arachidonic acid addition measured after 2 mins by enzyme immunoassay
# T1 sequence (P05979 whole entry): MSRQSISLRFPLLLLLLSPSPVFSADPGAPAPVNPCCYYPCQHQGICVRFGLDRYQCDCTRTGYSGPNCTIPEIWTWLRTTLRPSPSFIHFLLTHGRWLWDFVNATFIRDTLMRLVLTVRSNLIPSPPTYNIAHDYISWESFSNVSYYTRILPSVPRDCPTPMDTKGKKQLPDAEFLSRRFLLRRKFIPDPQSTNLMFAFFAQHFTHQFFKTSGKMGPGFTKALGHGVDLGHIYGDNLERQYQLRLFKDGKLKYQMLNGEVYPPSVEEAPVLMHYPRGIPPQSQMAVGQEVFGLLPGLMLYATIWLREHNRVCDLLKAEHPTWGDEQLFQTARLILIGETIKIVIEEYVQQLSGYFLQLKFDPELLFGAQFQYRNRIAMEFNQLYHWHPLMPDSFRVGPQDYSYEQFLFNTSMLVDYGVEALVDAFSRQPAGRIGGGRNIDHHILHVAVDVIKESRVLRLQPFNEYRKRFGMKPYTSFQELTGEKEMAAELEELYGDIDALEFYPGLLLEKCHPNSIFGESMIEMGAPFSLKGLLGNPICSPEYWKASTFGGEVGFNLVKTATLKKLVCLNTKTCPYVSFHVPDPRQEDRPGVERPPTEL
# How it was run: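 Ovine COX-1 from a COX-1/COX-2 inhibitor screening kit, in 0.1 M Tris-HCl pH 8.0. Enzyme was incubated with inhibitor for 5 min at 37 °C. Arachidonic acid (100 µM solution) was then added, and the reaction was stopped with 1 M HCl after 2 min. Prostaglandins were quantified by competitive acetylcholinesterase-tracer EIA read at 410 nm.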
# Rattus norvegicus = test: Antiinflammatory activity in ip dosed Sprague-Dawley rat assessed as inhibition of carrageenan-induced paw edema measured 2 hrs post dose by displacement plethysmometer analysis; assay type: functional
# Mus musculus = test: Analgesic activity in ip dosed albino Swiss mouse assessed as licking or blowing latency time measured 60 mins post dose by hot plate method; assay type: functional; conditions: 1 h
SMILES,pIC50 [1],ED50 (Rattus norvegicus) [mg/kg],ED50 (Mus musculus) [mg/kg]
COc1cc(CN2C(=O)c3ccc([N+](=O)[O-])cc3C2=O)cc(OC)c1OC,3.92,54,27.6
O=C1c2cccc3cccc(c23)C(=O)N1Cc1ccc(F)cc1,< 4.00,,
O=C1c2cc(Cl)c(Cl)cc2C(=O)N1Cc1ccc(F)cc1,< 4.00,,
COc1cc(CN2C(=O)c3ccc(C(C)(C)C)cc3C2=O)cc(OC)c1OC,< 4.00,147,79.3
COc1ccc(CN2C(=O)c3ccccc3C2=O)cc1,3.96,162,107
COc1cc(CN2C(=O)CCC2=O)cc(OC)c1OC,< 4.00,180,95
COc1ccc(CN2C(=O)C3CC=CCC3C2=O)cc1 (configuration not stated),< 4.00,,
COc1cc(CN2C(=O)C3CC=CCC3C2=O)cc(OC)c1OC (configuration not stated),< 4.00,171,125
O=C1c2nccnc2C(=O)N1Cc1ccc(F)cc1,< 4.00,,
CC(C)(C)c1ccc2c(c1)C(=O)N(Cc1ccc(F)cc1)C2=O,< 4.00,,
COc1ccc(CN2C(=O)c3cc(Cl)c(Cl)cc3C2=O)cc1,3.88,75,51.2
COc1ccc(CN2C(=O)c3ccc(C)cc3C2=O)cc1,< 4.00,153,80.5
O=C1C2CC=CCC2C(=O)N1Cc1ccc(F)cc1 (configuration not stated),< 4.00,,
O=C1c2c(Cl)c(Cl)c(Cl)c(Cl)c2C(=O)N1Cc1ccc(F)cc1,< 4.00,,
O=C1CCC(=O)N1Cc1ccc(F)cc1,< 4.00,,
COc1cc(CN2C(=O)c3ccc(C)cc3C2=O)cc(OC)c1OC,< 4.00,130,

SMILES,pIC50 [1],ED50 (Rattus norvegicus) [mg/kg],ED50 (Mus musculus) [mg/kg]
COc1ccc(CN2C(=O)c3ccc(C(C)(C)C)cc3C2=O)cc1,< 4.00,137,96.1
O=C1c2ccccc2C(=O)N1Cc1ccc(F)cc1,3.94,170,90
COc1ccc(CN2C(=O)c3ccc([N+](=O)[O-])cc3C2=O)cc1,3.93,68,17
COc1cc(CN2C(=O)c3ccccc3C2=O)cc(OC)c1OC,< 4.00,149,110
COc1ccc(CN2C(=O)c3nccnc3C2=O)cc1,3.93,159,106
COc1ccc(CN2C(=O)CCC2=O)cc1,< 4.00,,
COc1cc(CN2C(=O)c3cc(Cl)c(Cl)cc3C2=O)cc(OC)c1OC,3.92,67,57.4
O=C1c2ccc([N+](=O)[O-])cc2C(=O)N1Cc1ccc(F)cc1,< 4.00,127,35
COc1cc(CN2C(=O)c3c(Cl)c(Cl)c(Cl)c(Cl)c3C2=O)cc(OC)c1OC,< 4.00,144,54.7
COc1ccc(CN2C(=O)c3c(Cl)c(Cl)c(Cl)c(Cl)c3C2=O)cc1,< 4.00,103,52.9
COc1ccc(CN2C(=O)c3cccc4cccc(c34)C2=O)cc1,< 4.00,129,119
COc1cc(CN2C(=O)c3cccc4cccc(c34)C2=O)cc(OC)c1OC,< 4.00,115,88
COc1cc(CN2C(=O)c3nccnc3C2=O)cc(OC)c1OC,< 4.00,119,40.5
Cc1ccc(-c2cc(C(F)(F)F)nn2-c2ccc(S(N)(=O)=O)cc2)cc1 [CELECOXIB],,,71
Cc1ccc2c(c1)C(=O)N(Cc1ccc(F)cc1)C2=O,< 4.00,172,97
